Experimental data as given in ChEMBL document CHEMBL4118097, “Selective Inhibitors of Dual Leucine Zipper Kinase (DLK, MAP3K12) with Activity in a Model of Alzheimer's Disease” (J Med Chem, 2017).

What was measured:
[1] = target: T1, Mitogen-activated protein kinase kinase kinase 12 (Homo sapiens, UniProt Q12852); test: Binding affinity to N-terminally GST-tagged wild type human DLK (1 to 520 residues) expressed in sf21 insect cells using N-terminally His-tagged MKK4 K131M as substrate after 60 mins in presence of ATP by TR-FRET assay
T1 sequence (Q12852 whole entry): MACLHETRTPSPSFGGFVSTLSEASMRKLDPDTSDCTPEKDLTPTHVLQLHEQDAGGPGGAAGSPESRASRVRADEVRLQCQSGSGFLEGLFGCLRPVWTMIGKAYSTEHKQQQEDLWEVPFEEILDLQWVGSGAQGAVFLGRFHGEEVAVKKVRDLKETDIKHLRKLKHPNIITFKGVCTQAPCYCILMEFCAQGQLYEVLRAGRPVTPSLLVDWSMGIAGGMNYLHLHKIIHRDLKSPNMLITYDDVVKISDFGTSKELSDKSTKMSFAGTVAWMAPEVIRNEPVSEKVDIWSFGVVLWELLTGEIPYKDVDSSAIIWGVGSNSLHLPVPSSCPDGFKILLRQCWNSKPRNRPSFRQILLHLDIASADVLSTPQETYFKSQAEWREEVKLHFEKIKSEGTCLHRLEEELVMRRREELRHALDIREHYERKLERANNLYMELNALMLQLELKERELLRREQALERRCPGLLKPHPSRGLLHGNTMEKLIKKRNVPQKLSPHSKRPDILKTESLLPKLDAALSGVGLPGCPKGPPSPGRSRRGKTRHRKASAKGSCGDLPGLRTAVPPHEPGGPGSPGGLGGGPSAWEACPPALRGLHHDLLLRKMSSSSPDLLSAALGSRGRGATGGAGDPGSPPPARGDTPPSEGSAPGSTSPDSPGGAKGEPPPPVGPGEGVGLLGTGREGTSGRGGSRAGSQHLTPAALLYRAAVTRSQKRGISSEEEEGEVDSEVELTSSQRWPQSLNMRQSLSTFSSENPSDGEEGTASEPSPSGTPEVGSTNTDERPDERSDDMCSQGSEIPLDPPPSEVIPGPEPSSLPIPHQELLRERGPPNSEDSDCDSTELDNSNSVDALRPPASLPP

[2] = target: Tyrosine-protein kinase CSK (Homo sapiens) (UniProt P41240); test: Inhibition of full length recombinant His-tagged human CSK cytoplasmic domain expressed in Escherichia coli at 1 uM by FRET assay relative to control
[3] = target: Dual specificity protein kinase CLK3 (Homo sapiens) (UniProt P49761); test: Inhibition of full length recombinant GST-tagged human CLK3 expressed in baculovirus expression system at 1 uM by FRET assay relative to control
[4] = target: Calcium/calmodulin-dependent protein kinase type II subunit beta (Homo sapiens) (UniProt Q13554); test: Inhibition of recombinant full length His-tagged human CaMK2beta expressed in baculovirus expression system at 1 uM by FRET assay relative to control
[5] = target: Protein-tyrosine kinase 6 (Homo sapiens) (UniProt Q13882); test: Inhibition of recombinant full length His-tagged human Brk cytoplasmic domain expressed in baculovirus expression system at 1 uM by FRET assay relative to control
[6] = target: Activin receptor type-1 (Homo sapiens) (UniProt Q04771); test: Inhibition of recombinant GST-tagged human ALK2 catalytic domain (147 to end residues) at 1 uM by FRET assay relative to control
[7] = target: RAC-alpha serine/threonine-protein kinase (Homo sapiens) (UniProt P31749); test: Inhibition of recombinant full length His-tagged human AKT1 expressed in baculovirus expression system at 1 uM by FRET assay relative to control
[8] = target: Insulin-like growth factor 1 receptor (Homo sapiens) (UniProt P08069); test: Inhibition of recombinant His-tagged human IGF1R cytoplasmic domain (960 to 1397 residues) expressed in baculovirus expression system at 1 uM by FRET relative to control
Method in brief: (§1)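 Single-point screen at 1 μM compound in a 220-kinase panel run by Life Technologies (SelectScreen). Z′-LYTE format: phosphorylation of a labeled peptide substrate read by FRET. Values are reported as percent inhibition.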

[9] = target: G protein-coupled receptor kinase 5 (Homo sapiens) (UniProt P34947); test: Inhibition of recombinant full length GST-tagged human GRK5 expressed in baculovirus expression system at 1 uM by FRET relative to control
Method in brief: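 Single-concentration screen at 1 μM in Life Technologies SelectScreen, across a 220-kinase panel. Z′-LYTE format measures phosphorylation of a labeled peptide by FRET. Results are reported as percent inhibition.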

[10] = target: Receptor tyrosine-protein kinase erbB-2 (Homo sapiens) (UniProt P04626); test: Inhibition of recombinant His-tagged human ErbB2 cytoplasmic domain expressed in baculovirus expression system at 1 uM by FRET assay relative to control; method in brief: as §1
[11] = target: Protein kinase C delta type (Homo sapiens) (UniProt Q05655); test: Inhibition of recombinant full length human PKCdelta expressed in baculovirus expression system at 1 uM by FRET assay relative to control
[12] = target: Serine/threonine-protein kinase PAK 4 (Homo sapiens, UniProt O96013); test: Inhibition of recombinant GST-tagged human PAK4 catalytic domain expressed in baculovirus expression system at 1 uM by FRET assay relative to control; method in brief: as §1
[13] = target: Serine/threonine-protein kinase PAK 3 (Homo sapiens) (UniProt O75914); test: Inhibition of recombinant full length His-tagged human PAK3 expressed in baculovirus expression system at 1 uM by FRET assay relative to control
[14] = target: SRSF protein kinase 3 (Homo sapiens) (UniProt Q9UPE1); test: Inhibition of recombinant full length N-terminal GST-tagged human MSSK1 expressed in baculovirus at 1 uM by FRET assay relative to control
[15] = target: Adrenergic receptor alpha-1 (Homo sapiens) (UniProt P35348+P25100+P35368); test: Binding affinity to alpha1 adrenergic receptor (unknown origin) at 10 uM relative to control; type: protein assay
Method in brief: (§2)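 Broad radioligand-binding and enzyme screening panel covering 42 targets (biogenic amine and neuropeptide receptors, ion channels, neurotransmitter transporters, acetylcholinesterase). Single test concentration of 10 μM. Results expressed as binding relative to control, with a hit defined as >50% of control.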

[16] = target: Adrenergic receptor alpha-2 (Homo sapiens) (UniProt P08913+P18825+P18089); test: Binding affinity to alpha2 adrenergic receptor (unknown origin) at 10 uM relative to control; type: protein assay; method in brief: as §2
[17] = target: GABA-A receptor; alpha-1/beta-2/gamma-2 (Homo sapiens) (UniProt P14867+P47870+P18507); test: Binding affinity to GABA-A alpha1beta2gamma2 receptor (unknown origin) at 10 uM relative to control; type: protein-complex assay; method in brief: as §2
[18] = target: Muscarinic acetylcholine receptor M3 (Homo sapiens) (UniProt P20309); test: Binding affinity to recombinant human M3 acetylcholine receptor at 10 uM relative to control; method in brief: as §2
[19] = target: 5-hydroxytryptamine receptor 3A (Homo sapiens) (UniProt P46098); test: Binding affinity to 5HT3 receptor (unknown origin) receptor at 10 uM relative to control; method in brief: as §2
5-hydroxytryptamine receptor 3A (Homo sapiens), sequence (P46098 whole entry): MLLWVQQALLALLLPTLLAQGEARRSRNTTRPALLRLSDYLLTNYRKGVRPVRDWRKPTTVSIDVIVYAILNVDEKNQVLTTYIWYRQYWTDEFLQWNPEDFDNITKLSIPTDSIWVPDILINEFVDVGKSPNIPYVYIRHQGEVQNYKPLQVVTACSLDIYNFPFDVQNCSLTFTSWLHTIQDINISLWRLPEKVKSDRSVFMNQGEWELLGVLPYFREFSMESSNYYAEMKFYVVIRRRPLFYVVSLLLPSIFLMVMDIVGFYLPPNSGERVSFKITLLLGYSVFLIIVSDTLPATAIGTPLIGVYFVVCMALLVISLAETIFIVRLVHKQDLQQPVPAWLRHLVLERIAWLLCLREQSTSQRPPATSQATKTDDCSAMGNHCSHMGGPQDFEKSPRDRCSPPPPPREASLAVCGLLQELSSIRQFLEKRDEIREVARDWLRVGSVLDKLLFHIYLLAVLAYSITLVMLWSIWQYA

Receptor tyrosine-protein kinase erbB-2 (Homo sapiens), sequence (P04626 whole entry, the tested form may be a part): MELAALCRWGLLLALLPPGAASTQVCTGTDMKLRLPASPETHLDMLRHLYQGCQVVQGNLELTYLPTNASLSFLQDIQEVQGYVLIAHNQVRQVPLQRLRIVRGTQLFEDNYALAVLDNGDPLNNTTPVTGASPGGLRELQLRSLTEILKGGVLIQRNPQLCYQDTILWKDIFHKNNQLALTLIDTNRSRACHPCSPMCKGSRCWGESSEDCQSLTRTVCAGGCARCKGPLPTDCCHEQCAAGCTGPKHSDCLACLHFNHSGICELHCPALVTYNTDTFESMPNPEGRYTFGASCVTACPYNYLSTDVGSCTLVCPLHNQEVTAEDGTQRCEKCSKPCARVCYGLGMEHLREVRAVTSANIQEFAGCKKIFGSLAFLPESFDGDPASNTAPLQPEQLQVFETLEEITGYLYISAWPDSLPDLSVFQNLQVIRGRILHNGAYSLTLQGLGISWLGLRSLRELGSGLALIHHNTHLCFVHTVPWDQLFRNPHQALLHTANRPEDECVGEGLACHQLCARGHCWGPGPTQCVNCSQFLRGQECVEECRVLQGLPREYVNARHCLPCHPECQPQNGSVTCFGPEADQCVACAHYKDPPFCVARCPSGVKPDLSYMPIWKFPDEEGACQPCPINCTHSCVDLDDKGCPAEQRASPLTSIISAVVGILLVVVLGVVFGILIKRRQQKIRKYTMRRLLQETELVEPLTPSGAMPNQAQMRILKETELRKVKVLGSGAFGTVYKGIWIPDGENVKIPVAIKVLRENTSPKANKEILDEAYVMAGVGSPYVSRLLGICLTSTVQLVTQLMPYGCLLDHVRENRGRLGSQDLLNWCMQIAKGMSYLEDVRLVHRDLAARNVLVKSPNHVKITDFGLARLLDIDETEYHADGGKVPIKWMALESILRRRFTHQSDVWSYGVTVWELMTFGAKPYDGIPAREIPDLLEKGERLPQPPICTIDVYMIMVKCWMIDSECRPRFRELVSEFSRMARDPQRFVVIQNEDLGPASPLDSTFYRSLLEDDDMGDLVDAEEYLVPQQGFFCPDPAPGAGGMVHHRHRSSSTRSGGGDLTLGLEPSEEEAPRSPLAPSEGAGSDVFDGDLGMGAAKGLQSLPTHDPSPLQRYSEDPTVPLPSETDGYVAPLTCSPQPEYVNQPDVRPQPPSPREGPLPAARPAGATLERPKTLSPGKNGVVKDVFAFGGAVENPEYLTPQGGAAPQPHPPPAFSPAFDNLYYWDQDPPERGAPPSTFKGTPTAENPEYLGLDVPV
Activin receptor type-1 (Homo sapiens), sequence (Q04771 whole entry, the tested form may be a part): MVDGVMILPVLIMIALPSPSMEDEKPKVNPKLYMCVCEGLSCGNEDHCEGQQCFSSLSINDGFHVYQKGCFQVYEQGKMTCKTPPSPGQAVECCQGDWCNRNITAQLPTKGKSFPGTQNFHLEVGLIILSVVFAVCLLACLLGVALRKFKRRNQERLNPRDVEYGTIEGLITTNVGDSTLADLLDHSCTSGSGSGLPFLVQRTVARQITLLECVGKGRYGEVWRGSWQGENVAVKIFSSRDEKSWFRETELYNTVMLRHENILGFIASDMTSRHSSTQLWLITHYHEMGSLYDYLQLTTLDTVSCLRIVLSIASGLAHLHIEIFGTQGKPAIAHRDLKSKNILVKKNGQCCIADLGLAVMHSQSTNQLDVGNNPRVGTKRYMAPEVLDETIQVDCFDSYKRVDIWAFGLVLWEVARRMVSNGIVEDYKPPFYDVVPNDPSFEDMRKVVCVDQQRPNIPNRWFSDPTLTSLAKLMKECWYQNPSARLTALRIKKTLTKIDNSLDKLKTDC
SRSF protein kinase 3 (Homo sapiens), sequence (Q9UPE1 whole entry): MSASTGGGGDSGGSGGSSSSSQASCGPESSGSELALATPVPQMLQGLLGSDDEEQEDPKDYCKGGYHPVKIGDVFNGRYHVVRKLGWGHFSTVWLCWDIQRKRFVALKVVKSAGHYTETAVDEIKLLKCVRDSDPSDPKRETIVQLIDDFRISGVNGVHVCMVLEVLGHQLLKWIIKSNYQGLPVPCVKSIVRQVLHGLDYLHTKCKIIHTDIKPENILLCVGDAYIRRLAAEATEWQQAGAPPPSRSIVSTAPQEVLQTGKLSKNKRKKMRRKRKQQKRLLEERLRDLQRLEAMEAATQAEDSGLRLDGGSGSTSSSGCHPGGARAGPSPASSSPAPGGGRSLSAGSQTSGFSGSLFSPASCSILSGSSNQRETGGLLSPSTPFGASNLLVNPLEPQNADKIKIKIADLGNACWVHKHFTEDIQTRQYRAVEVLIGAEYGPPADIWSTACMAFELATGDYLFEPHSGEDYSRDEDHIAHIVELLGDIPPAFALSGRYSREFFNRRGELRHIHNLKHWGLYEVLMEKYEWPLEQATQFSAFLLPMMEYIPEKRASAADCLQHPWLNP
Protein-tyrosine kinase 6 (Homo sapiens), sequence (Q13882 whole entry, looked up, the tested form may be a part): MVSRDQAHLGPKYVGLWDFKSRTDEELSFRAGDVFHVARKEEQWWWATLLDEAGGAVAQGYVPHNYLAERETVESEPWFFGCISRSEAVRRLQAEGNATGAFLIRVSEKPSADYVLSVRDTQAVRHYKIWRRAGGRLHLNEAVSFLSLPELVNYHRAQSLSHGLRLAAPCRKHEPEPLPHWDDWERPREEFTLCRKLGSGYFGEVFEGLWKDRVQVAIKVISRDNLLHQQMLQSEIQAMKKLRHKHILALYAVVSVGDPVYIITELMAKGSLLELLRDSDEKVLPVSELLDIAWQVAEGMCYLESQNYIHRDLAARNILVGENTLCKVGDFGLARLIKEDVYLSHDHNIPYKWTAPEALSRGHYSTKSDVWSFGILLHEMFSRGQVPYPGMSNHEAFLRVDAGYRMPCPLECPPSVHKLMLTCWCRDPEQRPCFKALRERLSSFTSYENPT
Protein kinase C delta type (Homo sapiens), sequence (Q05655 whole entry, looked up, the tested form may be a part): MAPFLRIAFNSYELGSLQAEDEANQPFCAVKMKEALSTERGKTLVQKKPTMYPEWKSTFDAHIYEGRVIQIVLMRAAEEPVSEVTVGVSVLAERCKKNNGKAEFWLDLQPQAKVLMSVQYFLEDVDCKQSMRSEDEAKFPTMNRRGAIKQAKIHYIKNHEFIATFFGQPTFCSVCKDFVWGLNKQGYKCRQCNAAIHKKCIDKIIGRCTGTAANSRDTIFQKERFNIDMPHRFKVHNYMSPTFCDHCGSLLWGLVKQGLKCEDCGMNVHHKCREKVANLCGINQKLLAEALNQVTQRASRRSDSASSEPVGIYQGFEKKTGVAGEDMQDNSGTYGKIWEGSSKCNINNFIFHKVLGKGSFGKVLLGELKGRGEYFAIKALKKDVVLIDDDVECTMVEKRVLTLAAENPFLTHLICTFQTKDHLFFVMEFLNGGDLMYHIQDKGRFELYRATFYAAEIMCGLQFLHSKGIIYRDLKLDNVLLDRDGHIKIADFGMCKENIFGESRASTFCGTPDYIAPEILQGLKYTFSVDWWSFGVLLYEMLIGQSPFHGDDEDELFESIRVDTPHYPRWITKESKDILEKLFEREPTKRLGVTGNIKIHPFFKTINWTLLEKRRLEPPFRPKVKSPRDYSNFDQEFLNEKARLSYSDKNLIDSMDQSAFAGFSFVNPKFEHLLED
Muscarinic acetylcholine receptor M3 (Homo sapiens), sequence (P20309 whole entry, looked up): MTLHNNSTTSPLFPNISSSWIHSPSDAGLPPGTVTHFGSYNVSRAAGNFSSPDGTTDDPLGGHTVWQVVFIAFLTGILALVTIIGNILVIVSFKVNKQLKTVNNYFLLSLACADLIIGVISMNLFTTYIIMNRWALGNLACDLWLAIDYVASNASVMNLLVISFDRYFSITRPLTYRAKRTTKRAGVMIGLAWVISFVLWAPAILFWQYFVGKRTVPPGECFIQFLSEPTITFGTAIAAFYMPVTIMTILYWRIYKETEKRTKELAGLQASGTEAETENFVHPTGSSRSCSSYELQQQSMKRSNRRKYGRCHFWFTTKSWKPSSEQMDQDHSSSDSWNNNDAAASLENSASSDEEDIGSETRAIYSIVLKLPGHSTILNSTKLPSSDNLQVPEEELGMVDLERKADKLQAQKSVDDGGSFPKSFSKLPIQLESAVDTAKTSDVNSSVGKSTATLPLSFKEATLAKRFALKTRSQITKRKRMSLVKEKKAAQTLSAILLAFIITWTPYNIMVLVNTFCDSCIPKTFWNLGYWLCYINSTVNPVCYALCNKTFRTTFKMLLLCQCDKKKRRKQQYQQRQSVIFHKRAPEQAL
RAC-alpha serine/threonine-protein kinase (Homo sapiens), sequence (P31749 whole entry, the tested form may be a part): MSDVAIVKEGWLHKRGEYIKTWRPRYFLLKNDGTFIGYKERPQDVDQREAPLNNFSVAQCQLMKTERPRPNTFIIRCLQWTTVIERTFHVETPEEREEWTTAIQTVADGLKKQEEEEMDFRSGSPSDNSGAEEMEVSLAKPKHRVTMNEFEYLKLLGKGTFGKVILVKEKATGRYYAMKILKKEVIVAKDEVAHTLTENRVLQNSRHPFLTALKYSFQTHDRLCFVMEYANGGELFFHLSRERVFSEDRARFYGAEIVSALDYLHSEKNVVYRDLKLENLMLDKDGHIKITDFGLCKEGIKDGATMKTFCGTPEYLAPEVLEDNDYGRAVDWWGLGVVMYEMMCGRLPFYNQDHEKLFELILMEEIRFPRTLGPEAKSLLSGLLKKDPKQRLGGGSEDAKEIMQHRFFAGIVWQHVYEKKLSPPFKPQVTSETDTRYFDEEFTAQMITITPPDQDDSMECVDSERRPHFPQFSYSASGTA

| SMILES | Ki [1] | inhibition [2] | inhibition [3] | inhibition [4] | inhibition [5] | inhibition [6] | inhibition [7] | inhibition [8] | inhibition [9] | inhibition [10] | inhibition [11] | inhibition [12] | inhibition [13] | inhibition [14] | Activity [15] | Activity [16] | Activity [17] | Activity [18] | Activity [19] |
| --- | --- | --- | --- | --- | --- | --- | --- | --- | --- | --- | --- | --- | --- | --- | --- | --- | --- | --- | --- |
| CC(C)n1nc(-c2cnc(N)c(OC(F)(F)F)c2)cc1[C@H]1[C@@H]2CN(C3COC3)C[C@@H]21 | 3 nM | 6.8% | 5.9% | 10.6% | 7.8% | 10.9% | 1.7% | 9.3% | -1.3% | -0.8% | 0.9% | 69.5% | 3.6% | 6.5% | > 50% | > 50% | > 50% | > 50% | > 50% |
| Nc1ncc(-c2cc([C@H]3[C@@H]4CN(C5COC5)C[C@@H]43)n(CC3CC3)n2)cc1C(F)(F)F | 4 nM | 14.8% | -3.6% | 1.6% | 5.8% | 25.8% | -0.4% | 13.8% | -8.1% | -5.4% | -0.7% | 40.5% | 17.2% | -2.4% | > 50% | > 50% | > 50% | > 50% | > 50% |
